9 compounds from ChEMBL document CHEMBL1122824, “Synthesis and biological properties of (carboxyalkyl)amino-substituted bicyclic lactam inhibitors of angiotensin converting enzyme” (J Med Chem, 1985) can be followed below.

Where “and” joins values, the source holds several entries; their conditions need not be identical. Identical values can stand only once.

Assay [1] concerns the target T1, Angiotensin-converting enzyme (Oryctolagus cuniculus, UniProt P12822).
T1 sequence (P12822 whole entry): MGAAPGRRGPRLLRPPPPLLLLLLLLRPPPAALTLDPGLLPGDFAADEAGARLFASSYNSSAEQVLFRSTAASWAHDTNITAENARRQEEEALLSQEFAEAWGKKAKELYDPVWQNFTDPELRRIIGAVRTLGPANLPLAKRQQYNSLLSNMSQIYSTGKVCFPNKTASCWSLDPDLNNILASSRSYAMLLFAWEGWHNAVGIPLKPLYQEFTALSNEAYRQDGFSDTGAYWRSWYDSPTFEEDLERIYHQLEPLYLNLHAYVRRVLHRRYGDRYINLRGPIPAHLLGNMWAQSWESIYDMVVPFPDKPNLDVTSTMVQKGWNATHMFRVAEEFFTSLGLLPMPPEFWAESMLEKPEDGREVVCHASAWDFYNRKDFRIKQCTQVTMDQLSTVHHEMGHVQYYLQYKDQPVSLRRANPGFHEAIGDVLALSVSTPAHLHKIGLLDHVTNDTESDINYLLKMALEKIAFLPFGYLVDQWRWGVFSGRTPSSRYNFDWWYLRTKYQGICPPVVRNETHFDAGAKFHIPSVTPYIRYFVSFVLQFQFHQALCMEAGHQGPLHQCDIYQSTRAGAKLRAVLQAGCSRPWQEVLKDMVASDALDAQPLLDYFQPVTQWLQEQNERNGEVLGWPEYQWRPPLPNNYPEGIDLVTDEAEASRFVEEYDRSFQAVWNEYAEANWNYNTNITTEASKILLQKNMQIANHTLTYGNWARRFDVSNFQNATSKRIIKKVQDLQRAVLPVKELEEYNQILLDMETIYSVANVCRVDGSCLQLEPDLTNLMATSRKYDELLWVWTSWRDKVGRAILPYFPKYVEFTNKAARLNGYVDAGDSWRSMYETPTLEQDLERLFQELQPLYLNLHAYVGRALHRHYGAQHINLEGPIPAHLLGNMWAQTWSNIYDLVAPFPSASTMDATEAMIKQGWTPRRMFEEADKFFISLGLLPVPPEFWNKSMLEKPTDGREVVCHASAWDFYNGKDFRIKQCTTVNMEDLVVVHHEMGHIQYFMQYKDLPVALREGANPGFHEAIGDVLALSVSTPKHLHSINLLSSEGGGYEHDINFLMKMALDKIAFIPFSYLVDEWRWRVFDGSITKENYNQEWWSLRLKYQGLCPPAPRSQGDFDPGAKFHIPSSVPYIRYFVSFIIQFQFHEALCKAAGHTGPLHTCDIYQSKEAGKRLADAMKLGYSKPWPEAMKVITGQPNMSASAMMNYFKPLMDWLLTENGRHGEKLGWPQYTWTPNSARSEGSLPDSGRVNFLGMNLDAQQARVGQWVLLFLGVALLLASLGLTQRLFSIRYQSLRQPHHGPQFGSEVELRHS
The experiment in a line: Inhibition of Angiotensin I converting enzyme.

For assay [2], the system named is Rattus norvegicus. The experiment in a line: Effects of oral dosing (0.1 mg/kg) on systolic blood pressure in spontaneously hypertensive rats, day 2,at 24 hr. The class given is functional, Artery. In short, it runs like this:
(§1)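 Spontaneously hypertensive rats, 6 per group, were dosed orally once daily for 4 days at 0.1, 1.0 or 10 mg/kg. Systolic pressure was recorded before the first dose and at 2 and 24 h after each daily dose. Values are group mean ±SE with change from predose.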

The subject of assay [3] is Rattus norvegicus. The experiment in a line: Effects of oral dosing (1 mg/kg) on systolic blood pressure in spontaneously hypertensive rats, day 3,at 24 hr. The class given is functional, Artery. In short, it runs like this: as §1
Assay [4] deals with Rattus norvegicus. The experiment in a line: Effects of oral dosing (10 mg/kg) on systolic blood pressure in spontaneously hypertensive rats, day 2,at 24 hr. It is filed as functional, Artery. A digest of the protocol: as §1
Assay [5] deals with Rattus norvegicus. The experiment in a line: Effects of oral dosing (1 mg/kg) on systolic blood pressure in spontaneously hypertensive rats, day 3,at 2 hr. It is filed as functional, Artery. A digest of the protocol: as §1
For assay [6], the system named is Rattus norvegicus. The experiment in a line: Effects of oral dosing (1 mg/kg) on systolic blood pressure in spontaneously hypertensive rats, day 2,at 2 hr. It is filed as functional, Artery. A digest of the protocol: as §1
Assay [7] relates to Rattus norvegicus. The experiment in a line: Effects of oral dosing (10 mg/kg) on systolic blood pressure in spontaneously hypertensive rats, day 1,at 24 hr. It is filed as functional, Artery. A digest of the protocol:
as §1

In assay [8] the test system is Rattus norvegicus. The experiment in a line: Effects of oral dosing (10 mg/kg) on systolic blood pressure in spontaneously hypertensive rats, day 3,at 24 hr. It is filed as functional, Artery. A digest of the protocol:
as §1

Assay [9] relates to Rattus norvegicus. The experiment in a line: Effects of oral dosing (1 mg/kg) on systolic blood pressure in spontaneously hypertensive rats, day 1,at 24 hr. It is filed as functional, Artery. In short, it runs like this: as §1
Assay [10] concerns Rattus norvegicus. The experiment in a line: Effects of oral dosing (0.1 mg/kg) on systolic blood pressure in spontaneously hypertensive rats, day 1,at 24 hr. The class given is functional, Artery. In short, it runs like this: as §1
The test system of assay [11] is Rattus norvegicus. The experiment in a line: Effects of oral dosing (1 mg/kg) on systolic blood pressure in spontaneously hypertensive rats, day 4,at 2 hr. It is filed as functional, Artery. A digest of the protocol: as §1
In assay [12] the test system is Rattus norvegicus. The experiment in a line: Effects of oral dosing (0.1 mg/kg) on systolic blood pressure in spontaneously hypertensive rats, day 1,at 2 hr. It is filed as functional, Artery. A digest of the protocol: as §1
For assay [13], the system named is Rattus norvegicus. The experiment in a line: Effects of oral dosing (1 mg/kg) on systolic blood pressure in spontaneously hypertensive rats, day 1,at 2 hr. The class given is functional, Artery. In short, it runs like this:
as §1

For assay [14], the system named is Rattus norvegicus. The experiment in a line: Effects of oral dosing (0.1 mg/kg) on systolic blood pressure in spontaneously hypertensive rats, day 4,at 2 hr. It is filed as functional, Artery. In short, it runs like this:
as §1

The subject of assay [15] is Rattus norvegicus. The experiment in a line: Effects of oral dosing (0.1 mg/kg) on systolic blood pressure in spontaneously hypertensive rats, day 3,at 2 hr. It is filed as functional, Artery. A digest of the protocol:
as §1

The test system of assay [16] is Rattus norvegicus. The experiment in a line: Effects of oral dosing (1 mg/kg) on systolic blood pressure in spontaneously hypertensive rats, day 2,at 24 hr. It is filed as functional, Artery. A digest of the protocol: as §1
The subject of assay [17] is Rattus norvegicus. The experiment in a line: Effects of oral dosing (0.1 mg/kg) on systolic blood pressure in spontaneously hypertensive rats, day 2,at 2 hr. The class given is functional, Artery. In short, it runs like this:
as §1

The species named for assay [18] is Rattus norvegicus. The experiment in a line: Predose systolic blood pressure in spontaneously hypertensive rats. The class given is functional, Artery. A digest of the protocol: as §1
The subject of assay [19] is Rattus norvegicus. The experiment in a line: Effects of oral dosing (0.1 mg/kg) on systolic blood pressure in spontaneously hypertensive rats, day 4,at 24 hr. It is filed as functional, Artery. In short, it runs like this:
as §1

For assay [20], the system named is Rattus norvegicus. The experiment in a line: Effects of oral dosing (10 mg/kg) on systolic blood pressure in spontaneously hypertensive rats, day 4,at 24 hr. It is filed as functional, Artery. A digest of the protocol: as §1
For assay [21], the system named is Rattus norvegicus. The experiment in a line: Effects of oral dosing (10 mg/kg) on systolic blood pressure in spontaneously hypertensive rats, day 2,at 2 hr. The class given is functional, Artery. A digest of the protocol:
as §1

Assay [22] relates to Rattus norvegicus. The experiment in a line: Effects of oral dosing (10 mg/kg) on systolic blood pressure in spontaneously hypertensive rats, day 3,at 2 hr. The class given is functional, Artery. In short, it runs like this:
as §1

The subject of assay [23] is Rattus norvegicus. The experiment in a line: Effects of oral dosing (10 mg/kg) on systolic blood pressure in spontaneously hypertensive rats, day 1,at 2 hr. The class given is functional, Artery. In short, it runs like this: as §1
Assay [24] concerns Rattus norvegicus. The experiment in a line: Effects of oral dosing (1 mg/kg) on systolic blood pressure in spontaneously hypertensive rats, day 4,at 24 hr. It is filed as functional, Artery. In short, it runs like this:
as §1

Assay [25] concerns Rattus norvegicus. The experiment in a line: Effects of oral dosing (0.1 mg/kg) on systolic blood pressure in spontaneously hypertensive rats, day 3,at 24 hr. The class given is functional, Artery. A digest of the protocol: as §1
In assay [26] the test system is Rattus norvegicus. The experiment in a line: Effects of oral dosing (10 mg/kg) on systolic blood pressure in spontaneously hypertensive rats, day 4,at 2 hr. The class given is functional, Artery. A digest of the protocol:
as §1

The term IC50 denotes the concentration needed to halve the response being measured. In [1], `O=C(O)CN1C(=O)[C@@H](N[C@@H](CCc2ccccc2)C(=O)O)CCCc2ccccc21` had an IC50 of 4 nM.
As for `O=C(O)CN1C(=O)[C@H](N[C@@H](CCc2ccccc2)C(=O)O)CCCc2ccccc21`, the IC50 in [1] stood at 62 nM. Compared with the last compound, the IC50 is about 16-fold higher.
In the case of `O=C(O)CN1C(=O)[C@H](N[C@@H](CCc2ccccc2)C(=O)O)Cc2ccccc21`, inhibition in [1] was half-maximal at 5100 nM (IC50).
Still for that read-out and setting: with `O=C(O)CN1C(=O)[C@@H](N[C@@H](CCc2ccccc2)C(=O)O)Cc2ccccc21` the figure was 610 nM and 1200 nM.
As for `CCOC(=O)[C@H](CCc1ccccc1)N[C@@H](C)C(=O)N1CCC[C@H]1C(=O)O`, the Systolic blood pressure in the assay with Rattus norvegicus [2] came out at 173.7 mmHg; in the assay on Rattus norvegicus [3], 160 mmHg; in the assay with Rattus norvegicus [4], 163 mmHg; with Rattus norvegicus [5] it was 146.7 mmHg; in the assay on Rattus norvegicus [6], 158.7 mmHg; with Rattus norvegicus [7], 168.3 mmHg. Also, the Systolic blood pressure is given as 174 mmHg in the assay on Rattus norvegicus [8]; 169.5 mmHg in the assay with Rattus norvegicus [9]; 175.8 mmHg in the assay with Rattus norvegicus [10]; 145 mmHg with Rattus norvegicus [11]; 197.5 mmHg in the assay with Rattus norvegicus [12]; 160 mmHg in the assay with Rattus norvegicus [13]. The Systolic blood pressure with Rattus norvegicus [14] is 168 mmHg; in the assay on Rattus norvegicus [15], 175.7 mmHg; with Rattus norvegicus [16], 168.7 mmHg; in the assay with Rattus norvegicus [17], 172 mmHg; in the assay listed under Rattus norvegicus [18] it was 197.7 mmHg and 186.8 mmHg and 199 mmHg; in the assay with Rattus norvegicus [19], 204 mmHg. The Systolic blood pressure in the assay with Rattus norvegicus [20] was found to be 159.8 mmHg; in the assay with Rattus norvegicus [21] it was 138.5 mmHg; with Rattus norvegicus [22], 124.5 mmHg; with Rattus norvegicus [23] it was 152.5 mmHg; in the assay on Rattus norvegicus [24], 160.8 mmHg; in the assay on Rattus norvegicus [25], 173.5 mmHg. The compound further showed a Systolic blood pressure with Rattus norvegicus [26] of 135.5 mmHg.
Compound `O=C(O)CN1C(=O)[C@@H](N[C@@H](CCc2ccccc2)C(=O)O)CCc2ccccc21` (stereo in doubt; 4b) showed an IC50 in assay [1] of 2.8 nM.
The compound `O=C(O)CN1C(=O)[C@@H](N[C@@H](CCc2ccccc2)C(=O)O)CCc2ccccc21` (stereo in doubt; 4e) gave an IC50 in [1] of 5.2 nM.
Take `O=C(O)CN1C(=O)[C@@H](N[C@@H](CCc2ccccc2)C(=O)O)CCc2ccccc21` (stereo in doubt; 4f): the IC50 in assay [1] worked out at 58 nM. This IC50 is about 11-fold higher than that of the compound before.
`CCOC(=O)[C@H](CCc1ccccc1)N[C@H]1CCc2ccccc2N(CC(=O)O)C1=O.Cl` [BENAZEPRIL HYDROCHLORIDE]: the Systolic blood pressure with Rattus norvegicus [2] was determined as 169.8 mmHg; with Rattus norvegicus [3], 177.3 mmHg; in the assay with Rattus norvegicus [4], 147.3 mmHg; with Rattus norvegicus [5], 166.5 mmHg; in the assay on Rattus norvegicus [6], 182.8 mmHg; in the assay on Rattus norvegicus [7], 167.5 mmHg. In addition, the Systolic blood pressure in the assay with Rattus norvegicus [8] is recorded as 150.2 mmHg; with Rattus norvegicus [9] it was 185.8 mmHg; in the assay with Rattus norvegicus [10], 186 mmHg; in the assay on Rattus norvegicus [11] it was 171.3 mmHg; with Rattus norvegicus [12], 193.8 mmHg; with Rattus norvegicus [13] it was 185.7 mmHg. For the same compound, the Systolic blood pressure is 182.8 mmHg in the assay on Rattus norvegicus [14]; 176.2 mmHg in the assay on Rattus norvegicus [15]; 168.7 mmHg in the assay on Rattus norvegicus [16]; 195.8 mmHg in the assay with Rattus norvegicus [17]; 193.6 mmHg and 200 mmHg and 198 mmHg in the assay filed under Rattus norvegicus [18]; 176 mmHg in the assay on Rattus norvegicus [19]. The Systolic blood pressure in the assay with Rattus norvegicus [20] was found to be 150 mmHg; in the assay on Rattus norvegicus [21] it was 146 mmHg; with Rattus norvegicus [22], 131 mmHg; with Rattus norvegicus [23], 162.2 mmHg; with Rattus norvegicus [24] it was 180.2 mmHg; with Rattus norvegicus [25], 172.4 mmHg. Moreover, the Systolic blood pressure in the assay with Rattus norvegicus [26] was found to be 130.8 mmHg.
